Source: PubChem BioAssay (NMMLSC)
ABCG2 inh: human ABCG2 inhibition, ABCB1 as counter-screen. 190,000 compounds, 0.1% hits. IgMXP3 cells, JC-1 efflux, flow cytometry. inhibition, % at 6.6 µM. Q9UNQ0;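 active = inhibition above 80%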;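 also: 0% = DMSO and 100% = nicardipine control wells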
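Incubation: cells with compound and JC-1, 10 min at 25 °C, rotating, no wash / Test system: IgMXP3 (ABCG2) plus far-red-tagged CCRF-Adr (ABCB1) cells / Compound dosing: one concentration, 6.6 µM final / Also added: JC-1 fluorescent substrate / Evaluation: efflux inhibition in percent versus controls / Detection: flow cytometry, 530 nm JC-1 signal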
MEKK2 mut-MEK5: signal of MEK5 binding to mutant human MEKK2 PB1 domain; bead flow cytometry, Alexa488-MEK5 binding to MEKK2 mutant; percent response, % at 10 µM; 290,000 compounds, 0.35% hits; AID 1530; in the data active = percent response above about 24%, passing the limit was not always enough
MEKK3 PB1 HTS: raises or lowers MEK5 binding to the human MEKK3 PB1 domain; bead-based flow cytometry, Alexa488-MEK5 binding to MEKK3; actives lie on both sides; 0 = blocked by unlabeled MEK5, 100 = vehicle; binding response (% of control), % at 10 µM; 290,000 compounds, 1.4% hits;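 active = binding response more than 3 SD above or below the average of its plate-row segment, actives on both sides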;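 also: Alexa488 bead fluorescence after subtracting the streptavidin-only scavenger bead signal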
ABCB1 inh: inhibitors of human ABCB1 transporter, ABCG2 counter-screen; CCRF-Adr cells, JC-1 efflux, flow cytometry; inhibition, % at 6.6 µM; P08183; 190,000 compounds, 0.067% hits; in the data active = inhibition above about 40%;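 also: 0% = vehicle and 100% = reference inhibitor; higher value means more JC-1 retained so stronger ABCB1 efflux block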
Target sequence (P08183 whole entry, looked up): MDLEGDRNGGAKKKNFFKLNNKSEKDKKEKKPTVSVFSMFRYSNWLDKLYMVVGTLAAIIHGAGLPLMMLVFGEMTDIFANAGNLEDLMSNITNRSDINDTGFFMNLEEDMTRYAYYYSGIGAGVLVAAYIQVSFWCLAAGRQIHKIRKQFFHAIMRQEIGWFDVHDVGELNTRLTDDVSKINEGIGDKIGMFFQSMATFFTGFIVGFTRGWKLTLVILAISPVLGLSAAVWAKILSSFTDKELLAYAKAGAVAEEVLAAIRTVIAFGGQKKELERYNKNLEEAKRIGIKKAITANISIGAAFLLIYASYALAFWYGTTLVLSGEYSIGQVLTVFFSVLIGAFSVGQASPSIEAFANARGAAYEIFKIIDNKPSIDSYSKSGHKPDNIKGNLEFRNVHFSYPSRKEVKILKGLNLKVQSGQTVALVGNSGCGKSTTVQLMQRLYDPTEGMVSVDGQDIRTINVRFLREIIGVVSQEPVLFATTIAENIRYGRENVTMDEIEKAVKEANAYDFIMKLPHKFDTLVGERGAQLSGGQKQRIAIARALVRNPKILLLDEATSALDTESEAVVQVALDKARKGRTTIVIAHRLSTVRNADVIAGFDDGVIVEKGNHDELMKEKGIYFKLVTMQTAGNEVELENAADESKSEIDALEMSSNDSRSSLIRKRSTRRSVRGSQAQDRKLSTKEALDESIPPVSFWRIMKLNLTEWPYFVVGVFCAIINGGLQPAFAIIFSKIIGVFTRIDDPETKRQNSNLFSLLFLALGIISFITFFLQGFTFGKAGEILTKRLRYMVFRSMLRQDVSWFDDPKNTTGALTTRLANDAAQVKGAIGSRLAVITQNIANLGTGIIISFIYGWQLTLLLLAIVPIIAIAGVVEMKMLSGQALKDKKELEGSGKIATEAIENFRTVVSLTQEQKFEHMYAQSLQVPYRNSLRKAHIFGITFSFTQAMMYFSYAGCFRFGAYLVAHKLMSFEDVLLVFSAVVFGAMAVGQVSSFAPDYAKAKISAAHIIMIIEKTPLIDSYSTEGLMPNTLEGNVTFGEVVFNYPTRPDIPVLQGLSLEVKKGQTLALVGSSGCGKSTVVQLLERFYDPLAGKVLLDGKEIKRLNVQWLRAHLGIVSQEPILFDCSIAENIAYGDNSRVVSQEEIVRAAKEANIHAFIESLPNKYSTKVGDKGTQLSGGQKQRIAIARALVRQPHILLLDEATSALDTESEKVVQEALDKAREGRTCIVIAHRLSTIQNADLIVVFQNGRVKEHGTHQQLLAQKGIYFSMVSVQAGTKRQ
MEKK2wt PB1 HTS: raises or lowers MEK5 binding to wildtype human MEKK2 PB1 domain. binding response (% of control), % at 10 µM. 290,000 compounds, 1.1% hits. Q9Y2U5. bead flow cytometry, Alexa488-MEK5 binding to MEKK2 WT; actives lie on both sides. AID 1531; in the data active = binding response below about 67% or above about 130%
MEKK2wt confirm: raises or lowers MEK5 binding to wildtype human MEKK2, retest | binding response (% of control), % at 10 µM | 5,900 compounds, 2.4% hits | bead flow cytometry, Alexa488-MEK5 binding to MEKK2 WT; actives lie on both sides | AID 1892 | shares compounds with MEKK3 PB1 HTS; in the data active = binding response below about 16% or above about 210%; inactive = in between
MEKK2mut-MEK5: signal of MEK5 binding to mutant human MEKK2, retest; shares compounds with MEKK3 PB1 HTS; bead flow cytometry, Alexa488-MEK5 binding to MEKK2 mutant; percent response, % at 10 µM; 5,900 compounds, 2% hits; AID 1893; in the data active = percent response mostly above about 71%, no sharp cut-off; inactive = mostly below about 38%;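 also: higher means compound restores mutant binding toward wildtype level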
MEKK3 confirm: MEKK3-MEK5 PB1 inhibition, single concentration confirmation. shares compounds with MEKK3 PB1 HTS. bead flow cytometry, Alexa488-MEK5 binding to MEKK3; hits give low values. binding response (% of control), % at 10 µM. 5,900 compounds, 1.8% hits;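 active = binding response below 72% of control, or above a set upper limit, though filed actives all read lower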;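 also: 100% = DMSO only wells and 0% = binding blocked by excess unlabeled MEK5; lower values mean stronger disruption of MEK5 binding to MEKK3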
* marks the source's active call; other numbers are inactive results; . = no result shown; [ ] = dose if it differs, or a comment. Sampled rows, rich in hits. Any-hit rate of the full collection: about 2.3%.

SMILES | ABCG2 inh | MEKK2 mut-MEK5 | MEKK3 PB1 HTS | ABCB1 inh | MEKK2wt PB1 HTS | MEKK2wt confirm | MEKK2mut-MEK5 | MEKK3 confirm
O=C(CCCC(=O)NC1CCCC1)NC1CCCC1 | 2 | -2 | 94 | 1 | 96 | . | . | .
COCC1CCN(C(=O)c2cc(COc3cc(C)c(Cl)c(C)c3)on2)C1 (configuration not stated) | . | 2 | 102 | . | 104 | . | . | .
CCCN1CCC(=O)N([C@H](CSc2ccc(OC)cc2)c2ccccc2)CC1 | . | 4 | 129* | . | 165* | 111 | 3 | 103
CC(CCc1ccc(O)cc1)NCCC(c1ccccc1)c1ccccc1 (configuration not stated) | . | 20 | 106 | . | 144* | 139 | 21 | 105
N#Cc1ccc(NC(=O)Nc2cccc(C#N)c2)cc1 | . | 6 | 106 | . | 107 | . | . | .
COc1ccc(C2CC(c3ccccc3)=NN2S(=O)(=O)c2ccccc2)cc1 (configuration not stated) | . | 50 | 20*[inhibitor] | . | 103 | 91 | -17 | 85
COc1ccc(N2CC(C(=O)N[C@H](C(=O)NC(C)c3ccccc3)C(C)C)CC2=O)cc1 (some centres not stated) | . | 2 | 101 | . | 101 | . | . | .
O=C(/C=C/c1ccco1)N(Cc1ccccc1F)C1CCS(=O)(=O)C1 (configuration not stated) | . | 2 | 101 | . | 99 | . | . | .
S=C(NCC1CCCO1)NC12CC3CC(CC(C3)C1)C2 (configuration not stated) | 15 | -46 | 4.0*[inhibitor] | -1 | 6.0*[inhibitor] | 93 | -8 | 90
NC(=O)COC(=O)C1CSC2(c3ccc(F)cc3)CCC(=O)N12 (configuration not stated) | . | -3 | 100 | . | 102 | . | . | .
CCn1c(SCC(N)=O)nc2cc(S(=O)(=O)N3CCOCC3)ccc21 | 1 | -1 | 103 | 0 | 97 | . | . | .
NC1=NC(=O)/C(=C/c2cn(CCC(=O)O)nc2-c2ccc(F)cc2)S1 | -3 | 1 | 129* | -1 | 111 | 98 | -2 | 100
CSc1ccccc1NC(=O)CN(c1cccc(C)c1)S(C)(=O)=O | 29 | -11 | 67*[inhibitor] | 2 | 81 | 98 | -7 | 98
CC(=O)Nc1cccc2c1C(=O)N(c1cccc(OC(C)=O)c1)C2=O | 0 | -14 | 83 | 0 | 79 | . | . | .
C/C=C/C(=O)Nc1nnc(-c2ccccc2C)s1 | 3 | -9 | 98 | 1 | 82 | . | . | .
Cc1ccccc1C(=O)NC(=S)Nc1ccc2[nH]c(=O)[nH]c2c1 | 5 | 3 | 135* | 0 | 117 | 96 | -1 | 99
CC(=O)N1CCc2cc(S(=O)(=O)NC(Cc3ccccc3)C(=O)O)ccc21 (configuration not stated) | . | 3 | 106 | . | 108 | . | . | .
Cc1ccc2c(c1)c(C)c(C)n2CC(O)Cn1nnc2ccccc21 (configuration not stated) | 2 | 0 | 103 | 0 | 101 | . | . | .
COc1ccc(CCNC(=O)/C(=C/c2cccnc2)NC(=O)c2ccccc2)cc1 | 6 | -1 | 128* | 1 | 101 | 96 | -11 | 101
Cc1cc(C)c2sc(N(CCCN(C)C)C(=O)c3ccc(Br)s3)nc2c1 | 1 | 28 | 114 | 1 | 189* | 204 | 54 | 111
C(=C\c1ccc2ccccc2n1)/c1ccccc1 | . | -12 | 40*[inhibitor] | . | 34*[inhibitor] | 100 | -3 | 94
CC1(C)C(=O)C2(CCCCC2)C(=O)OC1c1cccn1-c1ccc([N+](=O)[O-])cc1 (configuration not stated) | 12 | 0 | 133* | 4 | 107 | 103 | 3 | 101
S=C(Nc1ccccc1)Nc1ccc(Cl)cc1Cl | -5 | 1 | 100 | 0 | 99 | . | . | .
Cc1c(N(C)S(=O)(=O)c2cc(C(=O)N3CCCC3)ccc2Cl)c(=O)n(-c2ccccc2)n1C | . | 6 | 101 | . | 100 | . | . | .
CC(C)(C)c1nnc(N/N=C/c2cc(Br)ccc2O)n(N)c1=O | 2 | 0 | 142* | 0 | 105 | 122 | 14 | 106
SMILES | ABCG2 inh | MEKK2 mut-MEK5 | MEKK3 PB1 HTS | ABCB1 inh | MEKK2wt PB1 HTS | MEKK2wt confirm | MEKK2mut-MEK5 | MEKK3 confirm
COc1cccc(C(=O)N2CCN=C2SC)c1 | 2 | -4 | 58*[inhibitor] | 1 | 76 | 99 | -5 | 97
O=C(Nn1c(O)c(C=C2N=c3ccccc3=N2)sc1=S)c1ccc(Cl)cc1 | -1 | . | . | 0 | . | . | . | .
CCN1c2ccccc2NC2C1C(C(C)=O)C(=O)N2c1ccc(Cl)cc1 (configuration not stated) | 7 | 73* | 93 | 1 | 59* | 101 | -2 | 102
C=CCOc1ccc2ccccc2c1/C=N/O | 3 | 5 | 109 | 1 | 103 | . | . | .
Cn1c(SCC(=O)Nc2cccc(F)c2)nc2c(c1=O)SCC2 | . | 5 | 103 | . | 106 | . | . | .
Cc1ccc(-n2nnnc2-c2ccccc2)cc1 | 3 | -2 | 96 | 1 | 96 | . | . | .
CCCCCCCCC[n+]1cccc2c3ccccc3ccc21 | 5 | 19 | 106 | 1 | 135* | 150 | 29 | 105
COc1ccccc1NC(=O)c1ccc(SCC(=O)NCc2ccccc2Cl)c([N+](=O)[O-])c1 | 21 | 0 | 133* | 2 | 103 | 95 | 0 | 103
N#C/C(=C/c1ccc(-c2ccc(S(N)(=O)=O)cc2)o1)C(=O)Nc1ccccc1 | -7 | 7 | 102 | -1 | 101 | . | . | .
O=C(CNS(=O)(=O)c1ccccc1)N/N=C/c1ccccc1[N+](=O)[O-] | . | 5 | 101 | . | 100 | . | . | .
O=C(CCNC(=O)C1CCN(S(=O)(=O)c2ccc(F)cc2)CC1)NCc1ccc(Cl)cc1 | . | 0 | 102 | . | 105 | . | . | .
CSc1nc(C)c(Oc2ccccc2)c(=O)n1C | -1 | -21 | -1.0*[inhibitor] | 0 | -1.0*[inhibitor] | 99 | 3 | 102
Cc1nc2c3ccccc3nc(NNC(=O)CCC(=O)NCCC(C)C)n2n1 | -3 | 0 | 130* | 0 | 109 | 99 | -5 | 101
CCN(CC)c1ccc(NC(=O)c2c(C)noc2C)cc1 | . | 3 | 97 | . | 101 | . | . | .
Cc1ccc(SC[C@H](CC(C)C)N2CCN(CCc3ccccc3)CCC2=O)cc1 | . | 8 | 108 | . | 103 | . | . | .
